Measurements published in ChEMBL document CHEMBL1152649, “Synthesis, cytotoxicity and human telomerase inhibition activities of a series of 1,2-heteroannelated anthraquinones and anthra[1,2-d]imidazole-6,11-dione homologues” (2009).

How the values were obtained:
HOP-62 = test: Antiproliferative activity against human HOP62 cells assessed as cell growth at 10 uM; format: functional; details: read-out: Activity
Summary of the method: (§1)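 NCI 60 cell line panel, single-dose screen (10^-5 M) run by the developmental therapeutics program protocol. Results are given as growth percent of treated cells relative to untreated control cells for each line.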

SW-620 = test: Antiproliferative activity against human SW620 cells assessed as cell growth at 10 uM; format: functional; details: read-out: Activity
Summary of the method: (§2)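 NCI 60 cell line panel, single dose (10^-5 M), run per the Developmental Therapeutics Program protocol (one dose mean graph). Each result is the growth percentage of treated cells relative to untreated control cells.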

MCF7 = test: Antiproliferative activity against human MCF7 cells assessed as cell growth at 10 uM; format: functional; details: read-out: Activity; summary of the method: as §1
MDA-MB-435 = test: Antiproliferative activity against human MDA-MB-435 cells assessed as cell growth at 10 uM; format: functional; details: read-out: Activity; summary of the method: as §1
SK-OV-3 = test: Antiproliferative activity against human SKOV3 cells assessed as cell growth at 10 uM; format: functional; details: read-out: Activity; summary of the method: as §1
K562 = test: Antiproliferative activity against human K562 cells assessed as cell growth at 10 uM; format: functional; details: read-out: Activity; summary of the method: as §1
[1] = Antiproliferative activity against human RPMI8266 cells assessed as cell growth at 10 uM; format: functional; details: read-out: Activity; summary of the method: as §1
SR = test: Antiproliferative activity against human SR cells assessed as cell growth at 10 uM; format: functional; details: read-out: Activity; summary of the method: as §2
786-0 = test: Antiproliferative activity against human 786-0 cells assessed as cell growth at 10 uM; format: functional; details: read-out: Activity; summary of the method: as §1
ACHN = test: Antiproliferative activity against human ACHN cells assessed as cell growth at 10 uM; format: functional; details: read-out: Activity; summary of the method: as §1
CAKI-1 = test: Antiproliferative activity against human Caki1 cells assessed as cell growth at 10 uM; format: functional; details: read-out: Activity; summary of the method: as §1
SK-MEL-5 = test: Antiproliferative activity against human SK-MEL-5 cells assessed as cell growth at 10 uM; format: functional; details: read-out: Activity; summary of the method: as §1
HOP-92 = test: Antiproliferative activity against human HOP92 cells assessed as cell growth at 10 uM; format: functional; details: read-out: Activity; summary of the method: as §1
NCI-H23 = test: Antiproliferative activity against human NCI-H23 cells assessed as cell growth at 10 uM; format: functional; details: read-out: Activity; summary of the method: as §1
NCI-H322M = test: Antiproliferative activity against human NCI-H322M cells assessed as cell growth at 10 uM; format: functional; details: read-out: Activity; summary of the method: as §1
NCI-H460 = test: Antiproliferative activity against human NCI-H460 cells assessed as cell growth at 10 uM; format: functional; details: read-out: Activity; summary of the method: as §1
KM12 = test: Antiproliferative activity against human KM12 cells assessed as cell growth at 10 uM; format: functional; details: read-out: Activity; summary of the method: as §1
[2] = target: Telomerase reverse transcriptase (Homo sapiens) (UniProt O14746); test: Inhibition of TERT in human H1299 cells assessed as residual transcriptional activity at 100 uM after 24 hrs by SEAP reporter gene assay; values are per cent of control
Telomerase reverse transcriptase (Homo sapiens), sequence (O14746 whole entry): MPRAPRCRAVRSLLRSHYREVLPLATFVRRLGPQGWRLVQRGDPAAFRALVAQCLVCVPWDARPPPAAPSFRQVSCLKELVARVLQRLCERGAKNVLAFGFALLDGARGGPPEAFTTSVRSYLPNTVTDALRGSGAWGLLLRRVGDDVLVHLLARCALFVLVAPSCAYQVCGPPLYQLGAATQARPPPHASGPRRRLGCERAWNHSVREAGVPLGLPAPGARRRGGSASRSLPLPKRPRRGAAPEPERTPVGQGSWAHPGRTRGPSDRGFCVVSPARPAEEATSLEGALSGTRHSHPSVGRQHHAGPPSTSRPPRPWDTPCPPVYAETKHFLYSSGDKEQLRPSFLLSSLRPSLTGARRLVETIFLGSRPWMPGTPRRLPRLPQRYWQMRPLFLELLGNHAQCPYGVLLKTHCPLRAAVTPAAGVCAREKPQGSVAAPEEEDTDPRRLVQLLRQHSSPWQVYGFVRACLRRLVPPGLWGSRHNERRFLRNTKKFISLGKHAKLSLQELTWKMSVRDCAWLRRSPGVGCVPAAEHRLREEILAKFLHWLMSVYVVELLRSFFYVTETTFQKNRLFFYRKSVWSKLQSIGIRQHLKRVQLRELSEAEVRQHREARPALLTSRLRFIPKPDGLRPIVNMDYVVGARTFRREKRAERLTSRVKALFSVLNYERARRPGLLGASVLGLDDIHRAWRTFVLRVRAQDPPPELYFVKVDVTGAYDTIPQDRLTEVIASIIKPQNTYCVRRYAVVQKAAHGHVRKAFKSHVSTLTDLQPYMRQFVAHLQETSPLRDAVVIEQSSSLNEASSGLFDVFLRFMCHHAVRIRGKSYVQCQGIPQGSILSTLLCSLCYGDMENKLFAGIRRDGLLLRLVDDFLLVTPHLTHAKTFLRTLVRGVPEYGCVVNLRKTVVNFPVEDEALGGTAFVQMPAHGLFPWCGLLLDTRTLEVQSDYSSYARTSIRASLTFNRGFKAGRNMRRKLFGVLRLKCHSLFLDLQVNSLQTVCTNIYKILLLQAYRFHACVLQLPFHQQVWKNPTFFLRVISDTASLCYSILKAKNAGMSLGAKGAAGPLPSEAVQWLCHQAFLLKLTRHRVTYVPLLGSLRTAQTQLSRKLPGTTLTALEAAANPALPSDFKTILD

Structure (SMILES)	growth at 10 µM (HOP-62)	growth at 10 µM (SW-620)	growth at 10 µM (MCF7)	growth at 10 µM (MDA-MB-435)	growth at 10 µM (SK-OV-3)	growth at 10 µM (K562)	growth at 10 µM [1]	growth at 10 µM (SR)	growth at 10 µM (786-0)	growth at 10 µM (ACHN)	growth at 10 µM (CAKI-1)	growth at 10 µM (SK-MEL-5)	growth at 10 µM (HOP-92)	growth at 10 µM (NCI-H23)	growth at 10 µM (NCI-H322M)	growth at 10 µM (NCI-H460)	growth at 10 µM (KM12)	residual activity [2]
Cc1ccc(-c2nc3ccc4c(c3[nH]2)C(=O)c2ccccc2C4=O)cc1	110%	113%	41.9%	105%	84.5%	102%	91.5%	114%	113%	101%	110%	88%	77.3%	98.8%	84.6%	93.6%	106%	29%
O=C1c2ccccc2C(=O)c2c1ccc1nc(-c3ccc(Br)cc3)[nH]c21	104%	95%	75.3%	110%	105%	109%	95.2%	92.4%	111%	91.4%	86.6%	87.1%	83.5%	93.1%	167%	96.2%	102%	36%
O=C1c2ccccc2C(=O)c2c1ccc1nc(-c3ccc4c(c3)OCO4)[nH]c21	114%	91.9%	46.5%	110%	139%	80.6%	96.2%	91.7%	107%	104%	114%	98.7%	65.3%	94.3%	150%	109%	97.8%	34%
CC1(C)Nc2ccc3c(c2N1)C(=O)c1ccccc1C3=O		91.7%	83.6%	125%	35.9%	101%	99.9%	72.4%	86.2%	50.2%	61.7%	86.5%	5.1%	87%	79.7%	71.5%	51.5%	9%
